These results are taken from ChEMBL document CHEMBL2311400, “Synthesis and biological evaluation of 4-(aminomethyl)-1-hydroxypyrazole analogues of muscimol as γ-aminobutyric acid(a) receptor agonists” (J Med Chem, 2013).

The target of assay [1] is T1, Gamma-aminobutyric acid receptor subunit rho-1 (Homo sapiens, UniProt P24046). Put plainly: Agonist activity at human GABAA rho1 receptor expressed in HEK293 cells by patch clamp electrophysiology assay relative to GABA. It is filed as cell-based. Put shortly:
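Human ρ1 (pCDNA3) co-transfected with a GFP plasmid into HEK 293 cells. Whole-cell voltage clamp at −60 mV, 40–72 h after transfection, room temperature (20–22 °C). Extracellular solution pH 7.35; intrapipette solution with KCl 140 mM, EGTA 10 mM, MgATP 2 mM, pH 7.3.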

Assay [2] can be described thus: Agonist activity at human GABAA alpha5beta2gamma2S receptor expressed in TSA201 cells after 1 min by FLIPR assay. The format is cell-based. The conditions noted are these: tsA201, 1 min.
Assay [3] deals with GABA-A receptor; alpha-1/beta-2/gamma-2 (Homo sapiens) (UniProt P14867+P47870+P18507). Put plainly: Agonist activity at human GABAA alpha1beta2gamma2S receptor expressed in HEK293 cells by patch clamp electrophysiology assay relative to GABA. The format is cell-based. In general terms: The patch-clamp technique gives a direct electrical read-out from membranes.
The target of assay [4] is T1, Gamma-aminobutyric acid receptor subunit rho-1. Nature of the assay: Agonist activity at human GABAA rho1 receptor expressed in TSA201 cells after 1 min by FLIPR assay. The format is cell-based. Put shortly: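 tsA201 cells transfected with 5 μg human ρ1 cDNA, then plated on poly-D-lysine plates for 16–24 h. Loaded with FLIPR membrane potential blue dye in Krebs buffer (pH 7.4), 30 min at 37 °C. Emission at 560 nm (excitation 530 nm) recorded before and up to 1 min after agonist addition. Curves fitted from ΔFU; duplicate, at least three times.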

Assay [5] deals with TSA201. Put plainly: Agonist activity at human GABAA alpha5beta2gamma2S receptor expressed in TSA201 cells after 1 min by FLIPR assay relative to GABA. The format is cell-based. In short, it runs like this:
(§1)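 tsA201 cells transfected with 1 μg α (1, 2, 3 or 5), 1 μg β2 and 3 μg γ2S cDNA (Polyfect). Cells replated onto poly-D-lysine plates and assayed 16–24 h later. Loaded with FMP blue dye in Krebs buffer pH 7.4 for 30 min at 37 °C. Fluorescence (ex 530/em 560 nm) read before and up to 1 min after agonist addition. ΔFU concentration-response curves; duplicate, ≥3 experiments.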

The nature of assay [6]: Displacement of [3H]muscimol from GABAA receptor in rat synaptic membrane after 60 mins by scintillation counting analysis. The format is cell membranes. In short, it runs like this: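 Membranes from cortex and central hemispheres of male SPRD rat brains, washed repeatedly in 50 mM Tris-HCl pH 7.4. 70–80 μg protein per well incubated with [3H]muscimol. Separated by GF/C filtration with ice-cold buffer washes; bound radioactivity counted by scintillation. Nonspecific binding defined with 1.0 mM GABA.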
For orientation: Loss of bound radioactivity is the signal in a displacement assay; it reports binding, not function.

Assay [7] addresses GABA A receptor alpha-3/beta-2/gamma-2 (Homo sapiens) (UniProt P47870+P18507+P34903). Nature of the assay: Agonist activity at human GABAA alpha3beta2gamma2S receptor expressed in TSA201 cells after 1 min by FLIPR assay relative to GABA. The format is cell-based. Put shortly: as §1
Assay [8] deals with T2, GABA A receptor alpha-2/beta-2/gamma-2 (Homo sapiens, UniProt P18507+P47869+P47870).
T2 sequence (P47870 whole entry): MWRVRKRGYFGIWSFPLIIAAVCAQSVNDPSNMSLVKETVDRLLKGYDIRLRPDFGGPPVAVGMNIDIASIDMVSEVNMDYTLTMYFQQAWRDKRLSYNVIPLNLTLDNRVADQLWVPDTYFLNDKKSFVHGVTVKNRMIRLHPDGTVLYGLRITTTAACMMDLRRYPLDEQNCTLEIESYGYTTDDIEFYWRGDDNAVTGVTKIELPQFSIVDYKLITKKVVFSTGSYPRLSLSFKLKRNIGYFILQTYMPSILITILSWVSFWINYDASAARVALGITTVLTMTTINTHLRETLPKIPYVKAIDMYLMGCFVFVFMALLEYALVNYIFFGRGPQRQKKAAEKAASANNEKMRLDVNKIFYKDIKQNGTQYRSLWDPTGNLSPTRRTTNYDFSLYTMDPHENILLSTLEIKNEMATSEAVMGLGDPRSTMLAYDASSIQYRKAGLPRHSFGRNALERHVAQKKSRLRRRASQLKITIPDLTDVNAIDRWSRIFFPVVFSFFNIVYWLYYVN
T2 sequence (P18507 whole entry): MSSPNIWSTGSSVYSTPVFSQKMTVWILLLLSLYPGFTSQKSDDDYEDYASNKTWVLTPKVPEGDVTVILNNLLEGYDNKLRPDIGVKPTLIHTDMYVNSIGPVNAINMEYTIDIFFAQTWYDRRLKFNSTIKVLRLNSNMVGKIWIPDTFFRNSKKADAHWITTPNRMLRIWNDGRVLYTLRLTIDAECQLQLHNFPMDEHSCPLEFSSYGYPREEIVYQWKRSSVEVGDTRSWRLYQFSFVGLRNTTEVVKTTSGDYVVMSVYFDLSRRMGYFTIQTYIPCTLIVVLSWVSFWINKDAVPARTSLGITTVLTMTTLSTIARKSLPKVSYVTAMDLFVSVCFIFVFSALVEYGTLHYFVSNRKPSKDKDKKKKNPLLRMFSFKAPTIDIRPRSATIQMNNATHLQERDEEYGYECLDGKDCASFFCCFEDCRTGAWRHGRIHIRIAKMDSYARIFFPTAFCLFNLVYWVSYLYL
T2 sequence (P47869 whole entry): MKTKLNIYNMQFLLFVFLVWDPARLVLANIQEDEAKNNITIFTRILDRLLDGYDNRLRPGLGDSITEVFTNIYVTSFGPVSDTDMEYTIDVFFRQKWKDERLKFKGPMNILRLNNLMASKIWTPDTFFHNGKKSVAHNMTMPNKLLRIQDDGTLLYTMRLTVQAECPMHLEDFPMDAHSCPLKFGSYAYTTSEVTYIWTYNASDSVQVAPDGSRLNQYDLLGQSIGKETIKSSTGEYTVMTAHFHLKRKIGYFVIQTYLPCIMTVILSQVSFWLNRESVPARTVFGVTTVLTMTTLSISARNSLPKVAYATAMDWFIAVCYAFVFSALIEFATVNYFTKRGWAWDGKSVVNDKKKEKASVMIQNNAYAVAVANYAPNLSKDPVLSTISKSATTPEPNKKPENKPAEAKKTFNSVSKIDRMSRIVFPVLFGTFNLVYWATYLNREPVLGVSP
Put plainly: Agonist activity at human GABAA alpha2beta2gamma2S receptor expressed in TSA201 cells after 1 min by FLIPR assay. The format is cell-based. Put shortly:
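tsA201 cells transfected with 1 μg α (1, 2, 3 or 5), 1 μg β2 and 3 μg γ2S cDNA (Polyfect). Cells replated onto poly-D-lysine plates and assayed 16–24 h later. Loaded with FMP blue dye in Krebs buffer pH 7.4 for 30 min at 37 °C.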

The target of assay [9] is GABA A receptor alpha-2/beta-2/gamma-2 (Homo sapiens) (UniProt P47870+P18507+P47869). Nature of the assay: Agonist activity at human GABAA alpha2beta2gamma2S receptor expressed in TSA201 cells after 1 min by FLIPR assay relative to GABA. The format is cell-based. In short, it runs like this: as §1

Molecules are shown by their SMILES.

The term Ki denotes a measure of affinity in units of concentration, obtained from inhibition or displacement. High values mean lower affinity, low ones higher affinity. By pKi is commonly meant the negative decadic logarithm of the Ki, by convention in mol/L.

T1 sequence (P24046 whole entry): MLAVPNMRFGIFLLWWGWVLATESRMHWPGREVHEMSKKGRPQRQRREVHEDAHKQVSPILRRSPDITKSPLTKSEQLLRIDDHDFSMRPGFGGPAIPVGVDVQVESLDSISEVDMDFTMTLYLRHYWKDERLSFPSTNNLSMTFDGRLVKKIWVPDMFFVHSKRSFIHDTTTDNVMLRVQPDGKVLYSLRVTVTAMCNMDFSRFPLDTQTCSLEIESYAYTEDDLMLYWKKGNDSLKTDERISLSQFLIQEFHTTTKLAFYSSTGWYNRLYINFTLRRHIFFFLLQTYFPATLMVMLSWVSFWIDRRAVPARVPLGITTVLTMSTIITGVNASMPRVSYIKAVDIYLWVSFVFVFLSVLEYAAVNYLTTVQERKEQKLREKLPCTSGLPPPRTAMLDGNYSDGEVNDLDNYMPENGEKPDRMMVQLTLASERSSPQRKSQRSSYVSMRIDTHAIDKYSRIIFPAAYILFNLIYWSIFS

For the compound `NCc1cnn(O)c1`, the Rmax in [1] was 70%; in assay [3], 69%; in assay [5], 77%; in assay [7] it was 77%; in [9], 77%. Besides, the EC50 in assay [2] (read-out: EC50) was 780 nM; in assay [2] (read-out: pEC50 (converted)), 794 nM; in assay [4] it was 3100 nM; in assay [8] it was 4500 nM. The same compound showed an inhibitory constant (Ki) in [6] of 220 nM. In addition, the negative logarithm of the Ki (pKi) in assay [6] is 6.68.
